The results in this text go back to ChEMBL document CHEMBL4428077, “Synthesis and Biological Evaluation of N-((1-(4-(Sulfonyl)piperazin-1-yl)cycloalkyl)methyl)benzamide Inhibitors of Glycine Transporter-1” (J Med Chem, 2016).

Each structure is given as a SMILES string.

Data set [1] relates to Rattus norvegicus. Briefly: In vivo inhibition of glycine transporter-1 in Sprague-Dawley rat assessed as CSF glycine level at 100 mg/kg, po measured 2 hrs post dose by LC-MS/MS analysis relative to control. Format: functional. More on the design: scale not given: the % may be the effect or the level left. A digest of the protocol:
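Drug-naive Sprague-Dawley rats, n = 5 per group, given acute oral doses of 0.4-160.9 μmol/kg (0.3-100 mg/kg). Vehicle was Solutol 5% in 20% Captisol / 25 mM PBS, pH 2. Killed 2 h post-dose. CSF glycine was quantified by LC-MS/MS with a deuterated-glycine standard and expressed as % vehicle control, mean ± SEM. Two-way ANOVA with Tukey test.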

Data set [2] in a line: Drug level in Sprague-Dawley rat brain at 30 mg/kg, po measured 2 hrs post dose by LC-MS/MS analysis. Type of data set: ADME, organism-based. To be noted: read-out: Drug uptake. The essentials:
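Drug-naive Sprague−Dawley rats (n = 4−5/group) were dosed orally once in 5% Solutol plus 20% Captisol in 25 mM PBS, pH 2, and euthanized 2 h later by CO₂. CSF was drawn from the cisterna magna. Drug was measured in CSF, brain and plasma; data as mean ± SEM.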

Data set [3] in a line: Drug level in Sprague-Dawley rat CSF at 1 mg/kg, po qd for 5 days measured 2 hrs post last dose by LC-MS/MS analysis. Conditions: read-out: Drug uptake; call rule not given here. Format: ADME, organism-based, Cerebrospinal fluid. A digest of the protocol:
(§1)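 Drug-naive Sprague−Dawley rats (n = 5/group) were dosed orally once daily for 5 days in 5% Solutol plus 20% Captisol in 25 mM PBS, pH 2, and sacrificed 2 h after the last dose. Drug was measured in CSF, brain and plasma; mean ± SEM.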

Data set [4] is described as follows: Drug level in Sprague-Dawley rat CSF at 3 mg/kg, po qd for 5 days measured 2 hrs post last dose by LC-MS/MS analysis. To be noted: read-out: Drug uptake. Type of data set: ADME, organism-based, Cerebrospinal fluid. The essentials:
as §1

Data set [5] is described as follows: Drug level in Sprague-Dawley rat plasma at 1 mg/kg, po qd for 5 days measured 2 hrs post last dose by LC-MS/MS analysis. Type of data set: ADME, organism-based. A digest of the protocol: as §1
Data set [6] is described as follows: Toxicity in Sprague-Dawley rat assessed as gross behavioral abnormality at 0.3 to 100 mg/kg, po. Format: organism-based. Conditions: in vivo. A digest of the protocol:
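Drug-naive Sprague–Dawley rats (n = 5/group) received a single oral dose of 0.4–160.9 μmol/kg in 5% Solutol plus 20% Captisol in 25 mM PBS, pH 2, and were watched for gross behavioral abnormalities until sacrifice at 2 h.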

The nature of data set [7]: Intrinsic clearance in cynomolgus monkey. Type of data set: ADME, Macaca fascicularis.
A further data set has as its target Cytochrome P450 2D6 (Homo sapiens, UniProt P10635). Briefly: Inhibition of CYP2D6 (unknown origin). Format: ADME.
Data set [8] is described as follows: Efflux ratio of apparent permeability in human Caco2 cells. Conditions: Caco-2. Type of data set: ADME, cell-based. Background: Caco-2 cells form a polarised layer with tight junctions and transporters.
Data set [9] in a line: Total clearance in Sprague-Dawley rat at 10 mg/kg, po or 2 mg/kg, iv administered as single dose measured up to 24 hrs post dose by LC-MS/MS analysis. Format: ADME, organism-based. To be noted: in vivo. A digest of the protocol: (§2)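 Groups of three drug-naive adult male Sprague–Dawley rats, single dose: IV 3.1 μmol/kg in 5% DMSO/10% Solutol in saline (5 mL/kg), or PO 15.7 μmol/kg in 5% Solutol/10% Captisol in 25 mM PBS adjusted to pH 2 with HCl. Plasma concentration–time data give the parameters; mean ± SD.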

The nature of data set [10]: Apparent terminal half life in Sprague-Dawley rat plasma at 10 mg/kg, po or 2 mg/kg, iv administered as single dose by LC-MS/MS analysis. Type of data set: ADME, organism-based. Conditions: read-out: betat1/2(app) (converted). A digest of the protocol: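 Single-dose PK in drug-naive adult male Sprague−Dawley rats, n = 3 per group: 3.1 μmol/kg IV in 5% DMSO/10% Solutol in saline (5 mL/kg), or 15.7 μmol/kg PO in 5% Solutol/10% Captisol in 25 mM PBS, pH adjusted to 2 with HCl. Plasma parameters reported as mean ± SD.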

A short description of data set [11]: Volume of distribution at steady state in Sprague-Dawley rat at 10 mg/kg, po or 2 mg/kg, iv administered as single dose measured up to 24 hrs post dose by LC-MS/MS analysis. Format: ADME, organism-based. Conditions: in vivo, read-out: Vdss. A digest of the protocol:
as §2

The nature of data set [12]: Oral bioavailability in Sprague-Dawley rat at 10 mg/kg administered as single dose measured up to 24 hrs post dose by LC-MS/MS analysis. Format: ADME, organism-based. To be noted: in vivo. A digest of the protocol: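 Male Sprague-Dawley rats, n = 3 per group. Dosing was 3.1 μmol/kg IV (5% DMSO / 10% Solutol in saline, 5 mL/kg) and 15.7 μmol/kg PO (5% Solutol / 10% Captisol in 25 mM PBS, pH 2). F = (AUC_INF,po × Dose_iv)/(AUC_INF,iv × Dose_po). Mean ± SD.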

Data set [13] is described as follows: Drug level in po dosed Sprague-Dawley rat plasma measured 2 hrs post dose by LC-MS/MS analysis. Type of data set: ADME, organism-based. Conditions: in vivo.
Data set [14] can be described thus: Drug level in cynomolgus monkey plasma at 3 mg/kg, po measured at 0.5 hr post dose by LC-MS/MS analysis. Format: ADME, organism-based, Macaca fascicularis.
A short description of data set [15]: Drug level in cynomolgus monkey plasma at 3 mg/kg, po measured at 8 hrs post dose by LC-MS/MS analysis. Type of data set: ADME, organism-based, Macaca fascicularis.
Data set [16] can be described thus: Drug level in cynomolgus monkey plasma at 3 mg/kg, po measured at 12 hrs post dose by LC-MS/MS analysis. Type of data set: ADME, organism-based, Macaca fascicularis.
The nature of data set [17]: Drug level in cynomolgus monkey plasma at 10 mg/kg, po measured at 1 hr post dose by LC-MS/MS analysis. Format: ADME, organism-based, Macaca fascicularis. The essentials: (§3)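 Cynomolgus monkeys (n = 3/group) fitted with subcutaneous CSF ports were dosed orally at 0.4−15.7 μmol/kg in 5% Solutol plus 20% Captisol in 25 mM PBS, pH 2. CSF (about 0.30 mL) and blood were sampled predose and at 0.5, 1, 2, 3, 4, 8, 12 and 24 h. Quantitation limit 1.0 ng/mL; mean ± SD.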

Data set [18] can be described thus: Drug level in cynomolgus monkey plasma at 10 mg/kg, po measured at 2 hrs post dose by LC-MS/MS analysis. Format: ADME, organism-based, Macaca fascicularis. The essentials: as §3
Data set [19] can be described thus: Drug level in cynomolgus monkey plasma at 10 mg/kg, po measured at 24 hrs post dose by LC-MS/MS analysis. Type of data set: ADME, organism-based, Macaca fascicularis.
Data set [20] can be described thus: Drug level in cynomolgus monkey CSF at 10 mg/kg, po measured at 12 hrs post dose by LC-MS/MS analysis. Format: ADME, organism-based, Macaca fascicularis, Cerebrospinal fluid. Conditions: read-out: Drug uptake. The essentials:
as §3

Data set [21] can be described thus: Drug level in po dosed cynomolgus monkey plasma measured up to 24 hrs post dose by LC-MS/MS analysis. Type of data set: ADME, organism-based, Macaca fascicularis. To be noted: in vivo.
The subject of data set [22] is Rattus norvegicus. Briefly: In vivo inhibition of glycine transporter-1 in Sprague-Dawley rat assessed as increase in medial prefrontal cortex glycine level at 3 to 10 mg/kg, po administered through oral gavage measured after 80 to 300 mins by LC-MS/MS analysis relative to control. Format: functional. More on the design: scale not given: the % may be the effect or the level left. The essentials:
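Freely moving drug-naive adult male Sprague-Dawley rats, n = 5-6 per group, given 1.5, 4.7 or 15.7 μmol/kg by oral gavage at t = 0. Vehicle was 5% Solutol / 20% Captisol in 25 mM PBS, pH 2. mPFC dialysate was sampled over 5 h and analysed by HPLC-MS/MS. Values were normalized to basal levels (t = -80 to 0 min). Two-way repeated-measures ANOVA with Student-Newman-Keuls test.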

The nature of data set [23]: Protein binding in monkey plasma. Conditions: cynomolgus monkey, read-out: PPB (converted).

Cytochrome P450 2D6, sequence (P10635 whole entry): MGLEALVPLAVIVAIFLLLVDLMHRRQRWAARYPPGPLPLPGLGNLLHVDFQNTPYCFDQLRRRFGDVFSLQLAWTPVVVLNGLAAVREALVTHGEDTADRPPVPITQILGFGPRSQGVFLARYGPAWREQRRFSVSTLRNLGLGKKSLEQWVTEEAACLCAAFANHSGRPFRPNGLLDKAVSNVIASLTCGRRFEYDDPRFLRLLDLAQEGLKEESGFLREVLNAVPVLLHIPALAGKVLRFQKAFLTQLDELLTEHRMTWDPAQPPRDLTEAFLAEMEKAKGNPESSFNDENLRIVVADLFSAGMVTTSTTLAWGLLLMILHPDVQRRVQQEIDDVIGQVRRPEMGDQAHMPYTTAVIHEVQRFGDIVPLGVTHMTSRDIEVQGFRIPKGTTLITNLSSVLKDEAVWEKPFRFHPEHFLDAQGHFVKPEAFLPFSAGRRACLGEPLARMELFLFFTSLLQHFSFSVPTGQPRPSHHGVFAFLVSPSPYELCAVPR

As for `Cl.Cn1cc(S(=O)(=O)N2CCN(C3(CNC(=O)c4ccc(C(F)(F)F)cc4Cl)CCC(F)(F)CC3)CC2)nn1`, the Activity in the data set on Rattus norvegicus [1] is recorded as 329.1%; in data set [6], “Non-Toxic”. For the same compound, the concentration at 2 h in [2] worked out at 66.8 nM; in data set [3] it was 1 nM; in data set [4], 1.1 nM; in data set [5], 38.2 nM.

The term IC50 denotes the concentration needed to halve the response being measured. By efflux ratio is commonly meant a quotient of directional permeabilities that is used to spot active efflux. As a reminder, the bioavailability is dose-corrected exposure relative to a reference, in per cent. Take `CC(NC(=O)c1ccc(C(F)(F)F)cc1Cl)C1(N2CCN(S(=O)(=O)c3cn(C)nn3)CC2)CCC(F)(F)CC1.Cl` (single isomer, unassigned; (+)): the CL in [7] is 12 microL/ml/min. On Cytochrome P450 2D6, this compound registered an IC50 of over 7.2 µM. In data set [8], the efflux ratio was determined as 2. The clearance in [9] is 23.3 mL/min/kg. Besides, the half-life in [10] is 4.33 h. In addition, in [11], the Vd amounted to 1.75 L/kg. The bioavailability in data set [12] is 27.2%. The Drug uptake result in [13] and in [21] was “Dose-dependent effect” throughout. Moreover, the concentration at 0.5 h in data set [14] came out at 1.6 ng/mL. In addition, the concentration at 8 h in data set [15] was 2 ng/mL. The concentration at 12 h in data set [16] was under 1 ng/mL; in data set [20], 5 ng/mL. The compound further had a concentration at 1 h in data set [17] of 203 ng/mL. This compound also showed a concentration at 2 h in data set [18] of 222 ng/mL. The concentration at 24 h in data set [19] came out at 10.3 ng/mL. For the same compound, in the data set on Rattus norvegicus [22], the Activity is reported as over 150%. The fraction unbound in [23] is 0.19.
